# Key:
# BXPC-3 [1] = assay: Antitumor activity against human BxPC3 cells xenografted in SCID mouse assessed as tumor growth inhibition at 70 mg/kg, ip administered twice a week for three cycles measured after 3 cycles relative to control; type: functional; settings: BXPC-3, ip, route intraperitoneal, read-out: TGI
# Outline: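 BxPC3 xenografts were grown in SCID mice from inocula of 10^6 exponentially growing cells, with 10 mice (20 tumors) per group. Treatment started ip once tumors averaged about 100 mm3. The test agent was given in 5% Tween 80 and gemcitabine in water for injection. Tumor volume was measured by caliper twice weekly and %ΔT/ΔC was computed; two-tailed Student's t test.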
# MIA PaCa-2 = assay: Growth inhibition of human MIAPaCa2 cells after 48 hrs by SRB assay; type: functional; settings: MIA PaCa-2, 48 h; for CC50: read-out: LC50 (the source's name)
# Outline: (§1)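 Cells grown in RPMI 1640 with 5% heat-inactivated FCS, 2 mM L-glutamine and antibiotics, 37 °C, 5% CO2. Seeded at 3500–30000 cells/well and left 24 h before dosing. DMSO solutions added at 10-fold dilutions from 100 to 0.01 μM for 48 h. Cells TCA-fixed and SRB-stained, absorbance read at 540 nm; GI50 derived against the time-zero plate.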
# BXPC-3 [2] = assay: Growth inhibition of human BxPC3 cells after 48 hrs by SRB assay; type: functional; settings: BXPC-3, 48 h; outline: as §1
# HCT-116 = assay: Growth inhibition of human HCT116 cells after 48 hrs by SRB assay; type: functional; settings: HCT-116, 48 h; for CC50: read-out: LC50 (the source's name); outline: as §1
# OVCAR-5 = assay: Growth inhibition of human OVCAR5 cells after 48 hrs by SRB assay; type: functional; settings: OVCAR-5, 48 h; outline: as §1
# HL-60(TB) = assay: Growth inhibition of human HL-60(TB) cells after 48 hrs by SRB assay; type: functional; settings: HL-60, 48 h; for CC50: read-out: LC50 (the source's name)
# Outline: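 Cells kept in RPMI 1640 with 5% FCS at 37 °C, 5% CO2, and seeded 24 h before dosing. Compound given from DMSO at 10-fold dilutions, 100 to 0.01 μM, for 48 h. Cells fixed with TCA, stained with SRB, absorbance read at 540 nm. GI50 taken from a time-zero plate.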
# BXPC-3 [3] = assay: Antitumor activity against human BxPC3 cells xenografted in SCID mouse assessed as tumor growth inhibition at 17 mg/kg, ip administered twice a week for three cycles measured after 3 cycles relative to control; type: functional; settings: BXPC-3, ip, route intraperitoneal, read-out: TGI
# Outline: (§2)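 SCID mice bearing BxPC3 pancreatic xenografts, 10 mice per group (20 tumors). Drug dissolved in water for injection, given ip twice a week for three cycles. Controls were untreated and 5% Tween 80 vehicle. Tumor volume measured by caliper twice weekly; reduction reported on termination day. Two-tailed Student's t test.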
# HCT-15 = assay: Growth inhibition of human HCT15 cells after 48 hrs by SRB assay; type: functional; settings: HCT-15, 48 h; for CC50: read-out: LC50 (the source's name); outline: as §1
# MCF7 = assay: Growth inhibition of human MCF7 cells after 48 hrs by SRB assay; type: functional; settings: MCF7, 48 h; for CC50: read-out: LC50 (the source's name); outline: as §1
# [4] = (§3) Growth inhibition of human HUVEC cells after 48 hrs by SRB assay; type: cell-based; settings: HUVEC cells; outline: as §1
# [5] = Growth inhibition of human MSC cells after 48 hrs by SRB assay; type: cell-based; outline: as §1
# [6] = (§4) Growth inhibition of human NHDF cells after 48 hrs by SRB assay; type: cell-based; settings: NHDF cells; outline: as §1
# NHDF = assay: as §4; type: cell-based; settings: nhdf, 48 h; outline: as §1
# BXPC-3 [7] = assay: Antitumor activity against human BxPC3 cells xenografted in SCID mouse assessed as tumor growth inhibition at 35 mg/kg, ip administered twice a week for three cycles measured after 3 cycles relative to control; type: functional; settings: BXPC-3, ip, route intraperitoneal, read-out: TGI; outline: as §2
# U-251 = assay: Growth inhibition of human U251 cells after 48 hrs by SRB assay; type: functional; settings: U-251, 48 h; for CC50: read-out: LC50 (the source's name); outline: as §1
# IGROV-1 = assay: Growth inhibition of human IGROV1 cells after 48 hrs by SRB assay; type: functional; settings: IGROV-1, 48 h; for CC50: read-out: LC50 (the source's name); outline: as §1
# SK-HEP1 = assay: Growth inhibition of human SKHEP1 cells after 48 hrs by SRB assay; type: functional; settings: SK-HEP1, 48 h; for CC50: read-out: LC50 (the source's name); outline: as §1
# PC-3 [8] = assay: Growth inhibition of human PC3 cells after 48 hrs by SRB assay; type: functional; settings: PC-3, 48 h; for CC50: read-out: LC50 (the source's name); outline: as §1
# DU-145 [9] = assay: Growth inhibition of human DU145 cells after 48 hrs by SRB assay; type: functional; settings: DU-145, 48 h; for CC50: read-out: LC50 (the source's name); outline: as §1
# BXPC-3 [10] = assay: Antitumor activity against human BxPC3 cells xenografted in SCID mouse assessed as tumor growth inhibition at 10 mg/kg, ip administered 5 times a week for one cycle relative to control; type: functional; settings: BXPC-3, ip, route intraperitoneal, read-out: TGI
# PC-3 [11] = assay: Antitumor activity against human PC3 cells xenografted in SCID mouse assessed as primary tumor occurrence at 20 mg/kg, ip administered once a week for two cycles measured after 2 cycles relative to control; type: functional; settings: route intraperitoneal
# Outline: (§5)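 PC3 xenografts were grown in SCID mice (10^6 cells per inoculum), 14 mice (28 tumors) per group, dosed ip from about 100 mm3. The test agent was given in 5% Tween 80; paclitaxel was given in Cremophor diluted in saline, with a vehicle of 1:1 ethanol/Cremophor diluted 1:3 in saline. Volume and %ΔT/ΔC were derived from caliper readings twice weekly. Occurrence of primary tumors and of axillary and bone metastases was scored (n = 7). Two-tailed t test.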
# PC-3 [12] = assay: Antitumor activity against human PC3 cells xenografted in SCID mouse assessed as bone metastasis at 20 mg/kg, ip administered once a week for two cycles measured after 2 cycles relative to control; type: functional; settings: route intraperitoneal; outline: as §5
# PC-3 [13] = assay: Antitumor activity against human PC3 cells xenografted in SCID mouse assessed as tumor growth inhibition at 20 mg/kg, ip administered once a week for two cycles measured after 2 cycles relative to control; type: functional; settings: PC-3, ip, route intraperitoneal, read-out: TGI; outline: as §5
# DU-145 [14] = assay: Antitumor activity against human DU145 cells xenografted in SCID mouse assessed as tumor growth inhibition at 20 mg/kg, ip administered once a week for two cycles measured after 2 cycles relative to control; type: functional; settings: DU-145, ip, route intraperitoneal, read-out: TGI
# Outline: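 DU145 xenografts were grown in SCID mice from 10^6-cell inocula, with at least 30 animals in total. Treatment started ip at a mean tumor volume of about 100 mm3. The test agent was given in 5% Tween 80; paclitaxel was dissolved in Cremophor and diluted in saline. Caliper volumes were taken twice weekly and %ΔT/ΔC calculated; two-tailed t test.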
# PC-3 [15] = assay: Antitumor activity against human PC3 cells xenografted in SCID mouse assessed as axillary metastasis at 20 mg/kg, ip administered once a week for two cycles measured after 2 cycles relative to control; type: functional; settings: route intraperitoneal; outline: as §5
# HUVEC = assay: as §3; type: cell-based; settings: huvec, 48 h; outline: as §1
# [16] = molecular target: Sigma non-opioid intracellular receptor 1 (Homo sapiens, UniProt Q99720); assay: Displacement of [3H]-(+)-pentazocine from sigma 1 receptor in human Jurkat cell membrane; type: cell membranes
# Chain of Sigma non-opioid intracellular receptor 1 (Q99720 whole entry): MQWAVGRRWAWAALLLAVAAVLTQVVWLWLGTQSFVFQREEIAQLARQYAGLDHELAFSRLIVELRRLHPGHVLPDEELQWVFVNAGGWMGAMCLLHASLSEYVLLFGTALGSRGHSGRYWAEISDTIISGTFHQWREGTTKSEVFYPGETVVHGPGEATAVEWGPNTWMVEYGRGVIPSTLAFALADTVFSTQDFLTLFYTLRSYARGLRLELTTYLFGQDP
# Outline: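 Jurkat cell membranes incubated with 8 nM [3H](+)-pentazocine and a range of test concentrations for 2 h at 22 °C in Tris-HCl buffer, pH 7.4. Nonspecific binding defined with 10 μM haloperidol. Run in triplicate.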
# [17] = Displacement of [3H]1,3-di-otolylguanidine from sigma 2 receptor in rat cerebral cortex membranes; type: cell membranes, Membrane
# Outline: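 Rat cerebral cortex membranes incubated with 5 nM [3H]DTG plus 300 nM (+)-pentazocine to mask σ1 sites, together with a range of test concentrations, 2 h at 22 °C in Tris-HCl, pH 7.4. Nonspecific binding defined with 10 μM haloperidol.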
# [18] = Displacement of [3H]batrachotoxin benzoate from Na+ channel after 60 mins by liquid scintillation counting
# Outline: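 Na+ channel site 2 binding: vesicle preparation (150−500 μg protein) incubated 60 min with 20−25 nM [3H]BTX-B and 50 μg Leiurius quinquestriatus venom. Buffer was 130 mM choline chloride, 50 mM HEPES/Tris pH 7.4, glucose, MgSO4, KCl, BSA. Filtered on GF/C with cold washes; scintillation counting. Nonspecific binding defined with 250 μM veratridine.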
compound,measurement,setting,value
Nc1ccn([C@@H]2O[C@H](CO)[C@@H](O)C2(F)F)c(=O)n1 [GEMCITABINE],inhibition in vivo at 70 mg/kg,BXPC-3 [1],38.1%
same,GI50,MIA PaCa-2,35.8 µM
same,TGI,MIA PaCa-2,100 µM
same,CC50,MIA PaCa-2,0.1 µM
same,GI50,BXPC-3 [2],3.64 µM
same,TGI,BXPC-3 [2],9.05 µM
O=c1[nH]cc(F)c(=O)[nH]1 [FLUOROURACIL],GI50,HCT-116,8.8 µM
same,TGI,HCT-116,100 µM
same,CC50,HCT-116,0.1 µM
same,GI50,OVCAR-5,26.4 µM
same,TGI,OVCAR-5,100 µM
same,CC50,OVCAR-5; read-out: LC50 (the source's name),0.1 µM
same,GI50,HL-60(TB),0.1 µM
same,TGI,HL-60(TB),0.1 µM
same,CC50,HL-60(TB),0.1 µM
same,inhibition in vivo at 17 mg/kg,BXPC-3 [3],23.7%
same,GI50,HCT-15,21.1 µM
same,TGI,HCT-15,100 µM
same,CC50,HCT-15,0.1 µM
same,GI50,MCF7,14.5 µM
same,TGI,MCF7,100 µM
same,CC50,MCF7,0.1 µM
same,GI50 at 48 h,[4],3.6 µM
same,GI50,MIA PaCa-2,30.6 µM
same,TGI,MIA PaCa-2,100 µM
same,CC50,MIA PaCa-2,0.1 µM
same,TGI,[5],1 µM
same,GI50 at 48 h,[6],62 µM
same,TGI,NHDF,100 µM
same,inhibition in vivo at 35 mg/kg,BXPC-3 [7],36.7%
same,GI50,BXPC-3 [2],2.9 µM
same,TGI,BXPC-3 [2],8.4 µM
same,GI50,U-251,69.6 µM
same,TGI,U-251,100 µM
same,CC50,U-251,0.1 µM
same,GI50,IGROV-1,8.12 µM
same,TGI,IGROV-1,100 µM
same,CC50,IGROV-1,0.1 µM
same,GI50,SK-HEP1,7.6 µM
same,TGI,SK-HEP1,100 µM
same,CC50,SK-HEP1,0.1 µM
same,GI50,PC-3 [8],10.5 µM
same,TGI,PC-3 [8],100 µM
same,CC50,PC-3 [8],0.1 µM
same,GI50,DU-145 [9],20 µM
same,TGI,DU-145 [9],100 µM
same,CC50,DU-145 [9],0.1 µM
Nc1ccn([C@@H]2O[C@H](CO)[C@@H](O)[C@@H]2O)c(=O)n1 [CYTARABINE],inhibition in vivo at 10 mg/kg,BXPC-3 [10],23.8%
CC(=O)O[C@H]1C(=O)[C@@]2(C)[C@H]([C@H](OC(=O)c3ccccc3)[C@]3(O)C[C@H](OC(=O)[C@H](O)[C@@H](NC(=O)c4ccccc4)c4ccccc4)C(C)=C1C3(C)C)[C@]1(OC(C)=O)CO[C@@H]1C[C@@H]2O [PACLITAXEL],Activity,PC-3 [11],100%
same,Activity,PC-3 [12],86%
same,inhibition in vivo at 20 mg/kg,PC-3 [13],79.1%
same,inhibition in vivo at 20 mg/kg,DU-145 [14],26.6%
same,Activity,PC-3 [15],14%
c1ccc(C(c2ccc(CCCN3CCNCC3)cc2)C23CC4CC(CC(C4)C2)C3)cc1 (stereo not drawn),GI50,HCT-116,2.96 µM
same,TGI,HCT-116,5.85 µM
same,CC50,HCT-116,0.00874 µM
same,GI50,HL-60(TB),0.00301 µM
same,TGI,HL-60(TB),0.00822 µM
same,CC50,HL-60(TB),0.1 µM
same,GI50,HCT-15,3.15 µM
same,TGI,HCT-15,6.13 µM
same,CC50,HCT-15,0.00911 µM
same,GI50,MCF7,3.1 µM
same,TGI,MCF7,5.97 µM
same,CC50,MCF7,0.00884 µM
same,GI50 at 48 h,[4],3.97 µM
same,LC50,HUVEC,100 µM
same,TGI,HUVEC,7.17 µM
same,TGI,[5],7.28 µM
same,GI50 at 48 h,[6],4.07 µM
same,LC50,NHDF,9.58 µM
same,TGI,NHDF,6.82 µM
same,GI50,BXPC-3 [2],3.38 µM
same,LC50,BXPC-3 [2],0.00944 µM
same,TGI,BXPC-3 [2],6.41 µM
same,GI50,U-251,3.3 µM
same,TGI,U-251,5.87 µM
same,CC50,U-251,0.00844 µM
same,IC50,[16],0.042 µM
same,GI50,IGROV-1,3.29 µM
same,TGI,IGROV-1,6.34 µM
same,CC50,IGROV-1,0.00939 µM
same,IC50,[17],0.461 µM
same,GI50,SK-HEP1,3.67 µM
same,TGI,SK-HEP1,6.19 µM
same,CC50,SK-HEP1,0.0087 µM
same,IC50,[18],> 1 µM
same,GI50,PC-3 [8],3.06 µM
same,TGI,PC-3 [8],5.71 µM
same,CC50,PC-3 [8],0.00837 µM
same,GI50,DU-145 [9],2.83 µM
same,TGI,DU-145 [9],5.65 µM
same,CC50,DU-145 [9],0.00846 µM
